Measured values of several laboratories.
Each line is one published result; the experiments were not run side by side.
CDK9: Cyclin-dependent kinase 9 (CDK9, Homo sapiens, UniProt P50750)
CDK1: Cyclin-dependent kinase 1 (CDK1, Homo sapiens, UniProt P06493)
MAP2K7: Dual specificity mitogen-activated protein kinase kinase 7 (MAP2K7, Homo sapiens, UniProt O14733)

The inhibition of CC(C)(C)c1cnc(CSc2cnc(NC(=O)C3CCN(C(=O)CCCCCN4Cc5cc6c(cc5C4)C(=O)N(C4CCC(=O)NC4=O)C6=O)CC3)s2)o1 (stereo not shown) is reported as 93.4% (CDK9; protein level, degrader, western blot; TC-71; 25 nM).
C[C@]1(O)CCCN(c2nc(Nc3ccc(S(=O)(=O)N[C@H]4CC[C@H](CN5CCN(c6ccc(C7CCC(=O)NC7=O)cc6F)CC5)CC4)cc3F)ncc2C(F)(F)F)C1 (stereo partly shown) has a Dmax of 82% (CDK1; protein level, degrader, western blot; TOV21G).
COc1ccc2oc(-c3ccc4nc(N)oc4c3)c/c(=N\c3ccccc3NC(=O)CCN)c2c1 has a remaining signal of 90% (Proto-oncogene tyrosine-protein kinase Src (SRC, Homo sapiens, UniProt P12931, T341M); cell-free assay; 1 µM).
C#Cc1cc(-c2cc(Nc3nc(N[C@@H](C)c4ccc(F)cn4)ncc3Cl)n[nH]2)ccc1C=O has an inhibition of 80.2% (Phosphorylase b kinase gamma catalytic chain, skeletal muscle/heart isoform (PHKG1, Homo sapiens, UniProt Q16816); enzyme activity, inhibitor; 0.2 µM).
CN1C(=O)CCC(N2C(=O)c3cc4c(cc3C2=O)CN(CCCCCCCC(=O)N2CCC(C(=O)Nc3ncc(SCc5ncc(C(C)(C)C)o5)s3)CC2)C4)C1=O (stereo not shown) has an inhibition of 5.1% (CDK9; protein level, degrader, western blot; TC-71; 25 nM).
Cc1cc(O)c(-c2ccc([C@@H](C)CN(C)C)cc2)c2c1[nH]c(=O)c1sccc12 gave an inhibition of 4.47% (MAP2K7; enzyme activity, inhibitor; 0.1 µM).
C[C@]1(O)CCCN(c2nc(Nc3ccc(S(=O)(=O)N[C@@H]4CCN(CC5CCN(c6ccc(C7CCC(=O)NC7=O)cc6F)CC5)C[C@H]4F)cc3F)ncc2C(F)(F)F)C1 (stereo partly shown) gave a Dmax of 26% (CDK1; protein level, degrader, western blot; TOV21G).
NC/C(=C\F)COc1cccc(Cn2c(=S)[nH]c(=O)c3[nH]cnc32)c1 has a remaining activity of -4.18% (Myeloperoxidase (Mus musculus, UniProt P11247); enzyme activity, inhibitor; 10 µM).
The Dmax of C[C@]1(O)CCCN(c2nc(Nc3ccc(S(=O)(=O)N[C@H]4CC[C@H](CN5CCN(c6ccc(C7CCC(=O)NC7=O)c(F)c6)CC5)CC4)cc3F)ncc2C(F)(F)F)C1 (stereo partly shown) is reported as 73% (CDK1; protein level, degrader, western blot; TOV21G).
The remaining binding of CCCCC(=O)Nc1ccc(-c2ccc3ncn(CCC)c(=O)c3c2)cn1 is reported as 100% (Serine/threonine-protein kinase Sgk2 (SGK2, Homo sapiens, UniProt Q9HBY8); binding, competition with immobilised ligand; 0.5 µM).
The inhibition of Cc1cc2c(C(N)=O)c(N)n(-c3c(C)ccc(O)c3C)c2nc1C is reported as 20.4% (Proto-oncogene tyrosine-protein kinase Src (SRC, Homo sapiens, UniProt P12931); enzyme activity, inhibitor, TR-FRET; 1.524 nM).
COc1cc(Br)cc(C2NC(=O)NC(C)=C2C(=O)OCc2ccccc2)c1O (stereo not shown) gave an inhibition of over 60% (Voltage-dependent T-type calcium channel subunit alpha-1H (CACNA1H, Homo sapiens, UniProt O95180); ion current, inhibitor, patch clamp; HEK293; 10 µM).
The remaining signal of C1=C/COCc2cc(ccc2OCCN2CCCC2)Nc2nccc(n2)-c2cccc(c2)COC/1 is reported as 73% (MAP2K7; cell-free assay; 0.1 µM).
